In the library only some 1.7% were active in any assay of this set; here they are far more common.
Apaf-1 inh: inhibitors of human Apaf-1 apoptosome; O14727; reconstituted apoptosome caspase-3 activity, DEVD-Rh110 fluorescence; inhibition, % at 20 µM; hit rate 0.71% among 330,000; AID 489030; active = inhibition of at least 40% at 20 µM;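 note: plate controls were DMSO wells for no effect and DEVD-CHO caspase inhibitor wells for full effect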
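Material: cell-free apoptosome with Apaf-1, procaspase-3 and caspase-9; Buffer or medium: Hepes pH 7.5 with detergent and BSA; Reagent: cytochrome c trigger plus (Z-DEVD)2-Rh110 caspase-3 substrate; Times: compound with Apaf-1, dATP, procaspase-3 30 min, then 50 min reaction, room temperature; Technique: Rh110 fluorescence intensity.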
PREPL inhibitor: human PREPL enzyme inhibition | recombinant PREPL, fluorescence polarization activity-based probe | inhibition, % at 5.96 µM | hit rate 0.68% among 320,000; in the data active = inhibition above about 43%;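 note: 0% = enzyme with DMSO and 100% = wells lacking enzyme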
EBNA-1 inhibitor: blocks EBNA-1 binding to DNA; EBNA-1 DNA binding, fluorescence polarization; inhibition, % at 14.8 µM; hit rate 0.34% among 300,000; AID 1950; in the data active = inhibition above about 28%
UBC13 inh: blocks human UBC13 polyubiquitin chain formation; inhibition, % at 20 µM; AID 485273; P61088; TR-FRET; hit rate 0.47% among 330,000; in the data active = inhibition above about 45%, passing the limit was not always enough; inconclusive = no clear call, values can overlap the other calls
ZTA DNA inh: counter-screen for EBNA-1 inhibitors: inhibitors of Epstein-Barr virus ZTA. AID 2234. P03206. hit rate 0.15% among 320,000. ZTA-DNA binding, fluorescence polarization. inhibition, % at 11 µM; in the data active = inhibition above about 33%
Target sequence (P03206 whole entry, looked up): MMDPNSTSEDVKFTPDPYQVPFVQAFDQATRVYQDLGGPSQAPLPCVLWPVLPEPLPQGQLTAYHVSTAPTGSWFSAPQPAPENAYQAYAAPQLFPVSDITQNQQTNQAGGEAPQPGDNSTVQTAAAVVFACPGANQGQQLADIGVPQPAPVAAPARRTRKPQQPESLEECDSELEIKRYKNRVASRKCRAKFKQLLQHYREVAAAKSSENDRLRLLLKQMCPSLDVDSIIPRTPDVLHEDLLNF
Casp3 UBC13 ctr: inhibits human caspase-3 in UBC13 counter-screen. shares compounds with UBC13 inh. Recombinant caspase-3, Caspase-Glo 3/7 luminescence, 60 min. inhibition, % at 20 µM. hit rate 4% among 1,400. AID 488856;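 active = mean inhibition across replicates above about 26%, limit read from the data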;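 note: plate controls were DMSO with caspase-3 for no effect and DMSO wells lacking enzyme for full effect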
Target sequence (P42574 whole entry, looked up): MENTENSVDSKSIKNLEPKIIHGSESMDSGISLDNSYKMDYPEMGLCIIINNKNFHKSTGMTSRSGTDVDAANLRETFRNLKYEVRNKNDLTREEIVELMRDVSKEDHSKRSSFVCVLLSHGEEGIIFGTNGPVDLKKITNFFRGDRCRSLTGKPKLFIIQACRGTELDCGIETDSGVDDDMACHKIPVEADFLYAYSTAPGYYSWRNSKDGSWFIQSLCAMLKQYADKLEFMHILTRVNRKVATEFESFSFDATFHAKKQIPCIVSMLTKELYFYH
UBC13 conf: confirmation of human UBC13 polyubiquitin inhibitors; shares compounds with UBC13 inh; UBC13 polyubiquitination, TR-FRET, biochemical; inhibition, % at 10 µM; hit rate 68% among 1,400; in the data active = inhibition above about 45%; inconclusive = no clear call, values can overlap the other calls
An asterisk follows results filed as active; ? = inconclusive; . = no result given.

SMILES	Apaf-1 inh	PREPL inhibitor	EBNA-1 inhibitor	UBC13 inh	ZTA DNA inh	Casp3 UBC13 ctr	UBC13 conf
CC[C@H](CO)Nc1nc(Nc2cccc(Cl)c2)c2ncn(C(C)C)c2n1	19	15	8	77*	-7	-2	67*
CC1CCN(c2c(NCc3ccc(C(=O)N4CCN(C5CCCCC5)CC4)cc3)c(=O)c2=O)CC1	0	13	-12	69*	-4	-1	58*
CC(C)(C)c1ccc(N2C(=O)Cc3c2nc(N)c(C#N)c3N)cc1	-1	8	-2	4	3	.	.
COc1cc(C(=O)Nc2nc3ccc(S(C)(=O)=O)cc3s2)cc(OC)c1C	12	4	-10	47*	1	0	24
CCn1c(=O)cc(SCC(=O)N2CCN(Cc3ccc4c(c3)OCO4)CC2)c2ccccc21	-7	-7	-8	61*	-7	-2	?
CCN1C(=O)c2cccc3c(NC(=O)c4ccc(S(=O)(=O)N(C)C)cc4)ccc1c23	4	-6	-4	62*	-14	0	76*
CCc1c(C(=O)NCc2cnn(C)c2)csc1C	-21	-1	5	15	6	.	.
COc1cccc(C(=O)NC2(C(F)(F)F)N=C3SCCN3C2=O)c1 (stereo not given)	0	-10	5	13	8	.	.
COc1cc2c(=O)n(CCC(=O)NCC3CCCO3)c(=O)n(CC(=O)c3ccc(Cl)cc3)c2cc1OC (stereo not given)	-7	-13	4	-5	8	.	.
CN1CCN(c2cc(-c3cc(O)c4ncccc4c3)ccn2)CC1	11	12	.	100*	-6	14	102*
COc1ccc(S(=O)(=O)N2CCOCC2)cc1NC(=O)c1ccccc1C	3	7	-1	-6	-12	.	.
O=C(COC(=O)c1cc(Br)ccc1O)Nc1cccnc1Cl	9	-9	12	47*	-7	0	?
Cc1ccc(C(=O)N/C(=C\c2ccc(-c3ccc(Cl)cc3)o2)C(=O)NCCCN(C)C)cc1	19	10	-2	47*	-3	-3	70*
CC1(C)Cc2c(sc(NC(=O)COc3ccc(Cl)cc3Cl)c2C(N)=O)C(C)(C)N1	29	-6	9	74*	0	-1	109*
CC(C)Cn1cc(C(=O)NCCCN2CCC(C)CC2)c2c3ccccc3n(C)c2c1=O	-16	-6	4	76*	-12	-4	50*
Cc1cc(C)n2nc(C(=O)OCC(=O)NCc3ccccc3)nc2n1	0	1	.	0	-2	.	.
O=C(Cn1cnc2c(nnn2Cc2ccccc2)c1=O)NCc1ccccc1Cl	-19	-5	6	-8	-8	.	.
CCOC(=O)c1cccc(NC(=O)/C(=C\c2ccccc2)NC(=O)c2ccccc2Cl)c1	-7	4	-9	0	-13	.	.
C#CCOCCOCCOCCNc1nc(N2CCN(C(=O)[C@H]([C@@H](C)CC)n3cc([C@@H](N)Cc4ccc(O)cc4)nn3)CC2)nc(N2CCN(C(=O)[C@H](Cc3ccc(O)cc3)n3cc([C@@H](N)CC(C)C)nn3)CC2)n1	29	12	4	45*	0	-4	29
COc1cccc(NC(=O)c2cnc(SCC(=O)NCc3ccc4c(c3)OCO4)n(C)c2=O)c1	5	-18	-4	56*	-5	98*	50*
COc1cccc(NC(=O)CSc2nc3ccccc3c(=O)n2CCCC(=O)NCCCN2CCOCC2)c1	-1	-8	-1	61*	-9	-3	79*
COCCNc1nc2c(-c3cccc(C(F)(F)F)c3)nnn2c2ccccc12	10	-7	5	47*	14	4	?
Cc1ccc(C(=O)NCC(=O)NCC(c2cccs2)N2CCOCC2)cc1 (stereo not given)	40	6	.	9	1	.	.
CCCc1nc2ccccc2c(=O)n1NC(=O)c1c(O)c2ccccc2n(C)c1=O	-1	0	2	47*	3	1	12
COCCNC(=S)N=Nc1c(O)[nH]c2c(C)cc(C)cc12	-4	10	10	87*	11	-2	102*
SMILES	Apaf-1 inh	PREPL inhibitor	EBNA-1 inhibitor	UBC13 inh	ZTA DNA inh	Casp3 UBC13 ctr	UBC13 conf
CCOc1ccccc1NC(=O)CN1CCC(C(=O)c2ccc(F)cc2)CC1	23	11	6	73*	20	0	78*
Oc1ccc(Br)cc1CNc1cnc2ccccc2c1	11	-7	7	27	-2	.	.
CCCCN(C)CCNC(=O)c1cc2c(-c3cccc(OC)c3)nn(C)c2s1	11	-34	1	46*	14	1	45
CCCOc1ccc(C(=O)Nn2c(C)nc3ccccc3c2=O)cc1	-9	5	0	96*	1	-2	108*
Cc1ccc(-c2csc(NC(=O)CN3CCOCC3)n2)cc1C	0	-7	4	-6	-4	.	.
COc1ccccc1CNC(=O)c1ccc2c(=O)n(CCCN3CCCC3=O)c(=S)[nH]c2c1	-2	-11	19	46*	3	3	43
COc1cccc(-c2nnc3n2N=C(c2cc(OC)ccc2OC)CS3)c1	11	-2	8	56*	3	-3	48*
C#CCOCCOCCOCCNc1nc(N2CCN(C(=O)[C@H]([C@@H](C)CC)n3cc([C@@H](N)Cc4ccc(O)cc4)nn3)CC2)nc(N2CCN(C(=O)[C@H]([C@@H](C)CC)n3cc([C@@H](N)CC(C)C)nn3)CC2)n1	32	3	3	68*	-3	-3	41
COC(=O)c1c(-c2ccc(OC)cc2)oc2ccc(-c3cc(OC)c(OC)c(OC)c3)cc12	3	6	17	52*	7	-1	?
O=C(NCCCN1CCOCC1)c1ccc(Br)s1	-14	2	-4	15	4	.	.
C#CCOCCOCCOCCNc1nc(N2CCN(C(=O)[C@H]([C@@H](C)CC)n3cc([C@@H](N)Cc4ccc(O)cc4)nn3)CC2)nc(N2CCN(C(=O)[C@H](Cc3ccc(O)cc3)n3cc([C@@H](N)C(C)CC)nn3)CC2)n1 (stereo not given in full)	35	23	8	64*	-1	1	57*
Oc1c(C(c2cccs2)N2CCN(c3cccc(Cl)c3)CC2)sc2ncnn12 (stereo not given)	13	6	-11	53*	7	-3	7
Cc1ccnc(NC(=O)CCC(=O)N(CC(=O)NCc2ccc(F)cc2)c2ccc(F)cc2)c1	19	-5	10	3	-7	.	.
CN(C)CCCn1cnc2c(c1=N)C(c1ccccc1)c1ccc3ccccc3c1O2 (stereo not given)	15	4	5	71*	-1	2	82*
CC(C)[C@@H]1CC[C@@H](C)C[C@H]1OC(=O)C[n+]1cc(-c2ccc(Cl)cc2)n2c1CCCCC2	18	41	0	25	6	.	.
COc1cc(C2C(C#N)=C(N)Oc3n[nH]c(-c4cccs4)c32)cc(OC)c1O (stereo not given)	-1	0	-6	84*	-2	0	88*
C#CCOCCOCCOCCNc1nc(N2CCOCC2)nc(N2CCN(C(=O)[C@H](Cc3ccc(O)cc3)n3cc([C@@H](N)CC(C)C)nn3)CC2)n1	-6	-4	0	22	14	.	.

Source: PubChem (several laboratories)
